# Assay results: ChEMBL document CHEMBL5303300, “EUbOPEN Chemogenomics Library - Multiplex” (2023)
# Several values for one entry are separate records, joined by “and”; a condition that tells them apart may be missing. Identical values can stand only once.
# System: HEK-293T
# Experiment: Multiplex assay against HEK293T
# Assay type: toxicity, cell-based
# Settings: human, number of replicates 2
# Summary of the method: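 Live cells carried four stains from seeding: Hoechst33342, BioTracker Green Microtubule Cytoskeleton Dye, MitoTracker Red and Annexin V Alexa Fluor 680. They were imaged on a CQ1 microscope at 37°C and 5% CO2 after compound addition. Using CellPathfinder machine-learning gating, cells were split into Hoechst high-intensity objects or normal cells, normal cells into healthy, pyknosed or fragmented nuclei, and pyknosed cells into mitotic or apoptotic; tubulin, mitochondrial-mass and membrane-permeability phenotypes are per cents of healthy-nucleus cells.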
# [1] = 12 h, 1 µM, compound concentration 1 uM
# [2] = 12 h, 10 µM, compound concentration 10 uM
# [3] = 24 h, 1 µM, compound concentration 1 uM
# [4] = 24 h, 10 µM, compound concentration 10 uM
# [5] = 48 h, 1 µM, compound concentration 1 uM
# [6] = 48 h, 10 µM, compound concentration 10 uM
smiles,measurement,setting,value
CCN1C(=O)N(c2c(F)c(OC)cc(OC)c2F)Cc2cnc3[nH]c(CN4CCOCC4)cc3c21 [PEMIGATINIB],Population Apoptotic (%),[1],58% and 63%
same,Population Fragmented Nuclei (%),[1],3%
same,Population Healthy Nuclei (%),[1],82% and 83%
same,Population Hoechst High Intensity Objects (%),[1],7% and 9%
same,Population Membrane Permeable-Phenotype (%),[1],3% and 0%
same,Population Mitochondria Different-Phenotype (%),[1],15% and 20%
same,Population Mitotic Cells (%),[1],41% and 36%
same,Population Normal (%),[1],92% and 90%
same,Population Pyknosed Nuclei (%),[1],13%
same,Population Tubulin-Different-Phenotype (%),[1],51% and 60%
same,Total Cell Count,[1],617 and 677
same,Population Apoptotic (%),[2],64% and 53%
same,Population Fragmented Nuclei (%),[2],4% and 2%
same,Population Healthy Nuclei (%),[2],83% and 87%
same,Population Hoechst High Intensity Objects (%),[2],12% and 8%
same,Population Membrane Permeable-Phenotype (%),[2],2%
same,Population Mitochondria Different-Phenotype (%),[2],31% and 18%
same,Population Mitotic Cells (%),[2],35% and 46%
same,Population Normal (%),[2],87% and 91%
same,Population Pyknosed Nuclei (%),[2],11% and 9%
same,Population Tubulin-Different-Phenotype (%),[2],77% and 68%
same,Total Cell Count,[2],550 and 620
same,Population Apoptotic (%),[3],41% and 56%
same,Population Fragmented Nuclei (%),[3],8% and 7%
same,Population Healthy Nuclei (%),[3],82% and 83%
same,Population Hoechst High Intensity Objects (%),[3],7% and 8%
same,Population Membrane Permeable-Phenotype (%),[3],3% and 1%
same,Population Mitochondria Different-Phenotype (%),[3],7% and 5%
same,Population Mitotic Cells (%),[3],58% and 43%
same,Population Normal (%),[3],92% and 91%
same,Population Pyknosed Nuclei (%),[3],9%
same,Population Tubulin-Different-Phenotype (%),[3],29% and 30%
same,Total Cell Count,[3],1042 and 1171
same,Population Apoptotic (%),[4],52% and 58%
same,Population Fragmented Nuclei (%),[4],4% and 5%
same,Population Healthy Nuclei (%),[4],86% and 89%
same,Population Hoechst High Intensity Objects (%),[4],12% and 11%
same,Population Membrane Permeable-Phenotype (%),[4],1%
same,Population Mitochondria Different-Phenotype (%),[4],19% and 16%
same,Population Mitotic Cells (%),[4],47% and 41%
same,Population Normal (%),[4],87% and 88%
same,Population Pyknosed Nuclei (%),[4],8% and 4%
same,Population Tubulin-Different-Phenotype (%),[4],71% and 61%
same,Total Cell Count,[4],678 and 726
same,Population Apoptotic (%),[5],17%
same,Population Fragmented Nuclei (%),[5],14% and 12%
same,Population Healthy Nuclei (%),[5],83% and 84%
same,Population Hoechst High Intensity Objects (%),[5],7% and 9%
same,Population Membrane Permeable-Phenotype (%),[5],6% and 2%
same,Population Mitochondria Different-Phenotype (%),[5],0%
same,Population Mitotic Cells (%),[5],82%
same,Population Normal (%),[5],92% and 90%
same,Population Pyknosed Nuclei (%),[5],2% and 3%
same,Population Tubulin-Different-Phenotype (%),[5],10% and 18%
same,Total Cell Count,[5],2805 and 2683
same,Population Apoptotic (%),[6],33% and 24%
same,Population Fragmented Nuclei (%),[6],9% and 10%
same,Population Healthy Nuclei (%),[6],87% and 86%
same,Population Hoechst High Intensity Objects (%),[6],13% and 12%
same,Population Membrane Permeable-Phenotype (%),[6],3% and 4%
same,Population Mitochondria Different-Phenotype (%),[6],2% and 4%
same,Population Mitotic Cells (%),[6],66% and 75%
same,Population Normal (%),[6],86% and 87%
same,Population Pyknosed Nuclei (%),[6],3%
same,Population Tubulin-Different-Phenotype (%),[6],55%
same,Total Cell Count,[6],1120 and 944
CS(=O)(=O)c1ccc(C(=O)Nc2cc(F)c(F)c(COc3cc(F)c(Br)cc3CN3CC[C@H](O)C3)c2)c(Cl)c1.O=CO,Population Apoptotic (%),[1],60% and 64%
same,Population Mitotic Cells (%),[1],39% and 35%
same,Population Normal (%),[1],90%
same,Total Cell Count,[1],610 and 577
same,Population Apoptotic (%),[2],90% and 72%
same,Population Mitotic Cells (%),[2],9% and 27%
same,Population Normal (%),[2],91% and 89%
same,Total Cell Count,[2],406 and 397
same,Population Apoptotic (%),[3],59% and 58%
same,Population Mitotic Cells (%),[3],40% and 41%
same,Population Normal (%),[3],91% and 92%
same,Total Cell Count,[3],921 and 854
same,Population Apoptotic (%),[4],91% and 78%
same,Population Mitotic Cells (%),[4],8%
same,Population Normal (%),[4],85% and 83%
same,Total Cell Count,[4],392 and 412
same,Population Apoptotic (%),[5],23% and 44%
same,Population Mitotic Cells (%),[5],76% and 55%
same,Population Normal (%),[5],90% and 89%
same,Total Cell Count,[5],2126 and 1643
same,Population Apoptotic (%),[6],90% and 83%
same,Population Mitotic Cells (%),[6],10% and 16%
same,Population Normal (%),[6],80% and 81%
same,Total Cell Count,[6],434 and 464
CC(C)S(=O)(=O)c1ccccc1Nc1nc(N[C@@H]2CCCN(CCCCCCCNC(=O)COc3cccc4c3C(=O)N(C3CCC(=O)NC3=O)C4=O)C2)ncc1Cl (some centres not stated),Population Apoptotic (%),[1],72% and 70%
same,Population Fragmented Nuclei (%),[1],2% and 3%
same,Population Healthy Nuclei (%),[1],80% and 76%
same,Population Hoechst High Intensity Objects (%),[1],8% and 16%
same,Population Membrane Permeable-Phenotype (%),[1],0%
same,Population Mitochondria Different-Phenotype (%),[1],61% and 50%
same,Population Mitotic Cells (%),[1],27% and 29%
same,Population Normal (%),[1],91% and 83%
same,Population Pyknosed Nuclei (%),[1],17% and 19%
same,Population Tubulin-Different-Phenotype (%),[1],75% and 73%
same,Total Cell Count,[1],378 and 397
same,Population Apoptotic (%),[2],48% and 67%
same,Population Fragmented Nuclei (%),[2],4% and 5%
same,Population Healthy Nuclei (%),[2],63% and 65%
same,Population Hoechst High Intensity Objects (%),[2],18% and 15%
same,Population Membrane Permeable-Phenotype (%),[2],6%
same,Population Mitochondria Different-Phenotype (%),[2],70%
same,Population Mitotic Cells (%),[2],51% and 32%
same,Population Normal (%),[2],81% and 84%
same,Population Pyknosed Nuclei (%),[2],31% and 29%
same,Population Tubulin-Different-Phenotype (%),[2],48% and 66%
same,Total Cell Count,[2],366 and 343
same,Population Apoptotic (%),[3],65% and 76%
same,Population Fragmented Nuclei (%),[3],3% and 5%
same,Population Healthy Nuclei (%),[3],82% and 79%
same,Population Hoechst High Intensity Objects (%),[3],12% and 14%
same,Population Membrane Permeable-Phenotype (%),[3],1%
same,Population Mitochondria Different-Phenotype (%),[3],65% and 63%
same,Population Mitotic Cells (%),[3],34% and 23%
same,Population Normal (%),[3],87% and 85%
same,Population Pyknosed Nuclei (%),[3],14% and 15%
same,Population Tubulin-Different-Phenotype (%),[3],69% and 67%
same,Total Cell Count,[3],385 and 384
same,Population Apoptotic (%),[4],79% and 70%
same,Population Fragmented Nuclei (%),[4],6% and 3%
same,Population Healthy Nuclei (%),[4],65% and 61%
same,Population Hoechst High Intensity Objects (%),[4],19%
same,Population Membrane Permeable-Phenotype (%),[4],1% and 2%
same,Population Mitochondria Different-Phenotype (%),[4],81% and 87%
same,Population Mitotic Cells (%),[4],20% and 30%
same,Population Normal (%),[4],80%
same,Population Pyknosed Nuclei (%),[4],28% and 34%
same,Population Tubulin-Different-Phenotype (%),[4],85% and 93%
same,Total Cell Count,[4],341 and 356
same,Population Apoptotic (%),[5],78% and 74%
same,Population Fragmented Nuclei (%),[5],3%
same,Population Healthy Nuclei (%),[5],84% and 83%
same,Population Hoechst High Intensity Objects (%),[5],12% and 14%
same,Population Membrane Permeable-Phenotype (%),[5],0% and 1%
same,Population Mitochondria Different-Phenotype (%),[5],66% and 57%
same,Population Mitotic Cells (%),[5],21% and 25%
same,Population Normal (%),[5],87% and 85%
same,Population Pyknosed Nuclei (%),[5],11% and 13%
same,Population Tubulin-Different-Phenotype (%),[5],66% and 57%
same,Total Cell Count,[5],316 and 306
same,Population Apoptotic (%),[6],78% and 74%
same,Population Fragmented Nuclei (%),[6],6% and 5%
same,Population Healthy Nuclei (%),[6],70% and 63%
same,Population Hoechst High Intensity Objects (%),[6],18% and 20%
same,Population Membrane Permeable-Phenotype (%),[6],2% and 1%
same,Population Mitochondria Different-Phenotype (%),[6],73% and 79%
same,Population Mitotic Cells (%),[6],21% and 25%
same,Population Normal (%),[6],81% and 79%
same,Population Pyknosed Nuclei (%),[6],23% and 31%
same,Population Tubulin-Different-Phenotype (%),[6],66% and 77%
same,Total Cell Count,[6],296 and 313
Cn1cc(-c2ccc(-c3cncc(Cl)c3N3CCC4(CCNC4=O)CC3)cc2)cn1,Population Apoptotic (%),[1],62% and 39%
same,Population Fragmented Nuclei (%),[1],2% and 4%
same,Population Healthy Nuclei (%),[1],90% and 84%
same,Population Hoechst High Intensity Objects (%),[1],6% and 5%
same,Population Membrane Permeable-Phenotype (%),[1],5% and 4%
same,Population Mitochondria Different-Phenotype (%),[1],14% and 18%
same,Population Mitotic Cells (%),[1],37% and 60%
same,Population Normal (%),[1],93% and 94%
same,Population Pyknosed Nuclei (%),[1],6% and 11%
same,Population Tubulin-Different-Phenotype (%),[1],58% and 67%
same,Total Cell Count,[1],574 and 615
same,Population Apoptotic (%),[2],41% and 49%
same,Population Fragmented Nuclei (%),[2],2% and 3%
same,Population Healthy Nuclei (%),[2],87% and 86%
same,Population Hoechst High Intensity Objects (%),[2],7%
same,Population Membrane Permeable-Phenotype (%),[2],5% and 6%
same,Population Mitochondria Different-Phenotype (%),[2],40% and 35%
same,Population Mitotic Cells (%),[2],58% and 50%
same,Population Normal (%),[2],92%
same,Population Pyknosed Nuclei (%),[2],10%
same,Population Tubulin-Different-Phenotype (%),[2],98% and 95%
same,Total Cell Count,[2],600 and 554
same,Population Apoptotic (%),[3],36% and 51%
same,Population Fragmented Nuclei (%),[3],6% and 9%
same,Population Healthy Nuclei (%),[3],86% and 85%
same,Population Hoechst High Intensity Objects (%),[3],9% and 10%
same,Population Membrane Permeable-Phenotype (%),[3],3%
same,Population Mitochondria Different-Phenotype (%),[3],8% and 7%
same,Population Mitotic Cells (%),[3],63% and 48%
same,Population Normal (%),[3],90% and 89%
same,Population Pyknosed Nuclei (%),[3],7% and 5%
same,Population Tubulin-Different-Phenotype (%),[3],53%
same,Total Cell Count,[3],822 and 828
same,Population Apoptotic (%),[4],43% and 49%
same,Population Fragmented Nuclei (%),[4],5%
same,Population Healthy Nuclei (%),[4],85% and 84%
same,Population Hoechst High Intensity Objects (%),[4],5% and 9%
same,Population Membrane Permeable-Phenotype (%),[4],6% and 5%
same,Population Mitochondria Different-Phenotype (%),[4],34% and 30%
same,Population Mitotic Cells (%),[4],56% and 50%
same,Population Normal (%),[4],94% and 90%
same,Population Pyknosed Nuclei (%),[4],9% and 10%
same,Population Tubulin-Different-Phenotype (%),[4],95% and 94%
same,Total Cell Count,[4],684 and 624
same,Population Apoptotic (%),[5],31% and 36%
same,Population Fragmented Nuclei (%),[5],16% and 14%
same,Population Healthy Nuclei (%),[5],80% and 82%
same,Population Hoechst High Intensity Objects (%),[5],16% and 14%
same,Population Membrane Permeable-Phenotype (%),[5],5% and 4%
same,Population Mitochondria Different-Phenotype (%),[5],2%
same,Population Mitotic Cells (%),[5],68% and 63%
same,Population Normal (%),[5],83% and 85%
same,Population Pyknosed Nuclei (%),[5],2% and 3%
same,Population Tubulin-Different-Phenotype (%),[5],42% and 49%
same,Total Cell Count,[5],1341 and 1209
same,Population Apoptotic (%),[6],55% and 50%
same,Population Fragmented Nuclei (%),[6],8% and 7%
same,Population Healthy Nuclei (%),[6],84% and 83%
same,Population Hoechst High Intensity Objects (%),[6],10%
same,Population Membrane Permeable-Phenotype (%),[6],8%
same,Population Mitochondria Different-Phenotype (%),[6],15% and 18%
same,Population Mitotic Cells (%),[6],45% and 49%
same,Population Normal (%),[6],89%
same,Population Pyknosed Nuclei (%),[6],6% and 8%
same,Population Tubulin-Different-Phenotype (%),[6],87% and 85%
same,Total Cell Count,[6],1065 and 859
